We go through 13 compounds from PubChem BioAssay.

A short description of assay [1]: inhibitors of TNFa-induced NFkB p65 translocation, primary screen, imaging, HUVEC, MLSMR starter and 10KST1 sets (AID 438;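 active means inhibition above 20% together with a positive visual image hit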;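 further: compound added about 3h40 before a 20 min TNFalpha stimulation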;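 on inhibition: signal is the nuclear over cytoplasmic p65 intensity ratio per well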). To be noted: HUVEC TNFa-induced p65 nuclear translocation; cell count: measured here: nuclei count (cytotoxicity indicator), at 2.08 µM; inhibition: at 2 µM, stronger effect = higher value, 0% TNFa-plus-vehicle, 100% no-TNFa wells.
Assay [2] is described as follows: endothelial E-selectin expression blockers – imaging, HUVEC, immunofluorescence, MLSMR starter and 10KST1 sets, primary screen (AID 487;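 active means visually confirmed hit in the image check and inhibition above 20%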;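 on inhibition: signal is fraction of cell area covered by stained E-selectin grains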;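 on nuclei count: 100% = median nuclei count of all wells on the same plate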). The conditions noted are these: HUVEC TNFalpha-induced E-selectin immunofluorescence imaging, at 2 µM; inhibition: stronger effect = higher value; nuclei count: measured here: cell number, toxicity.
Assay [3] is described as follows: Primary imaging screen for DUSP6 inhibitors that restore phospho-Erk in transfected HeLa cells, chemical complementation (AID 609;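 active means compounds giving at least 50% inhibition in the cell-based MKP-3 phosphatase rescue imaging test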;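 on inhibition: phospho-Erk level distribution per well compared with pooled transfected vehicle control wells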). The conditions noted are these: HeLa MKP-3 transfected, phospho-Erk imaging KS statistic, at 10 µM, cells stimulated with TPA for 15 min.
In assay [4] the target is Dual specificity protein phosphatase 6 (Homo sapiens) (UniProt Q16828). The description is as above. The conditions noted are these: HeLa MKP-3 transfected, phospho-Erk imaging KS statistic; at 10 µM; stronger effect = higher value; cells stimulated with TPA for 15 min.
The target of assay [5] is Voltage-gated potassium channel subunit beta-2 (Rattus norvegicus) (UniProt P62483). As to the kind of experiment: inhibitors of rat Kvbeta2 reductase activity – biochemical, NADPH fluorescence, primary screen (AID 622;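 active means fluorescence slope higher than the sample average by over 3 SD, cut at about -0.22 in these data, passing the limit was not always enough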;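 further: slope of raw intensity against log time taken from 70 to 1610 s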). The conditions noted are these: recombinant KvBeta, 4-cyanobenzaldehyde reduction, at 10 µM, stronger effect = higher value.
For assay [6] the target is unchanged. As to the kind of experiment: enhancers of rat Kvbeta2 NADPH turnover – biochemical, NADPH fluorescence, primary screen (AID 623;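 active means NADPH fluorescence slope more negative than the mean of all samples by about 3 SD, 99.7% confidence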;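 further: fluorescence intensity change per second fitted from 20 to 320 s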). To be noted: Recombinant KvBeta, NADPH fluorescence decrease slope, 10 min; at 10 µM; stronger effect = lower value.
Assay [7] has as its target Muscarinic acetylcholine receptor M4 (Homo sapiens) (UniProt P08173). As to the kind of experiment: M4-linked GIRK flux change, two-sided – cell-based, HEK293 M4/GIRK, thallium flux, BTC-AM, M4 allosteric agonist project, primary screen (AID 625;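 active means fluorescence slope after compound addition differing from the mean of all tested samples at 99.7% confidence, mostly higher but some lower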;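 further: thallium influx through GIRK channels coupled to M4 in HEK293 cells with BTC-AM dye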). To be noted: at 10 µM, actives lie on both sides. Put shortly: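 Material: M4/GIRK1/GIRK2 stable HEK293 cell line. Medium: pH 7.3 thallium assay buffer. Dosing: single compound concentration, 10 µM final. Schedule: 1 h dye loading, 2 min kinetic read. Measured by: kinetic fluorescence with BTC-AM dye. Read-out: post-addition slope, 15–24 s, of baseline-normalized fluorescence. Benchmarks: carbachol and DMSO controls.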

Assay [8] is described as follows: inhibitors of larval lipid processing in zebrafish, primary screen, whole organism, PED6 fluorescence, gall bladder and intestine (AID 686;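 active means a full or partial loss of lipid-probe fluorescence in the fish gall bladder, intestine or both, judged by eye; inactive means no fluorescence loss, or compound toxic to the fish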;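 further: larvae 5 to 7 days old with five fish per well; signal comes from phospholipase A2 cleavage of quenched PED6 carried via bile; overnight exposure to compound and PED6 before scoring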). To be noted: Zebrafish larvae PED6 lipid processing, fluorescence scoring; screened at 20 µM (by protocol). Put shortly:
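System: live zebrafish larvae aged 5-7 days, whole organism; measure: graded gall bladder and intestinal fluorescence inhibition per well; incubation: overnight exposure; reagent: ingested quenched lipid PED6 at 100 nM; signal: By-eye fluorescence microscopy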

A short description of assay [9]: loss of swimming-algae plug formation – whole organism, Chlamydomonas reinhardtii, WT vs cilia-less mutant, absorbance, 96-well, primary screen (AID 463189).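 Further: 0% = wild type cc124 cells in DMSO and 100% = ciliumless bld1 mutant cells.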 To be noted: Chlamydomonas reinhardtii gravitaxis, OD600 absorbance, 2 days; at 10 µM; stronger effect = higher value.
Where [10] appears, read: measured here: cell density z-score.
Setting [11] is: measured here: nuclear c-Myc green intensity z-score.
Setting [12] is: measured here: nuclear pErk red intensity z-score, stronger effect = higher value.

Calls of active or inactive are those of the source.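 How the source made its calls, unless noted: active means inhibition at or above 50% relative to wild type and mutant plate controls; inactive means inhibition below 50%.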

Voltage-gated potassium channel subunit beta-2 (Rattus norvegicus), sequence (P62483 whole entry, looked up): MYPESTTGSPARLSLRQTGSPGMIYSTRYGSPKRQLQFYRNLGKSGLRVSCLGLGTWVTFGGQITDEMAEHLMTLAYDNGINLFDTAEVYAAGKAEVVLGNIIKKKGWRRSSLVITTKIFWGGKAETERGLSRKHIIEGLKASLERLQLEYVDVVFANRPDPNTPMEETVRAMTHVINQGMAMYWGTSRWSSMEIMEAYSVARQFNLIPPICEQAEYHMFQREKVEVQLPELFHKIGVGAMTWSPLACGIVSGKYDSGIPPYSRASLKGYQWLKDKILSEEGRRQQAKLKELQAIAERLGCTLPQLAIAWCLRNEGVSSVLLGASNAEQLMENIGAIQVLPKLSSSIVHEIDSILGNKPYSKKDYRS
Muscarinic acetylcholine receptor M4 (Homo sapiens), sequence (P08173 whole entry, looked up): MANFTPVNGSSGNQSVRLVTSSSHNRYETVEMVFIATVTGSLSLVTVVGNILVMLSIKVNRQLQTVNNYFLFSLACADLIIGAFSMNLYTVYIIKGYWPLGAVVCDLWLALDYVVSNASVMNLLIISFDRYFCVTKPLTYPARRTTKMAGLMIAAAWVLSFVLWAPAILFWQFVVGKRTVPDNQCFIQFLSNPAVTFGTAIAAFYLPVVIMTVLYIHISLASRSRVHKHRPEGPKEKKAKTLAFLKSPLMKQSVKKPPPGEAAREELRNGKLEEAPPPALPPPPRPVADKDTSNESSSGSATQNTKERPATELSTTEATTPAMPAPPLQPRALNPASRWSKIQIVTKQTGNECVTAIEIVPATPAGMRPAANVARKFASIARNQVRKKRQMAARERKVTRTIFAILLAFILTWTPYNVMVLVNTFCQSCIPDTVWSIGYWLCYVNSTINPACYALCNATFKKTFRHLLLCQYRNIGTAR
Dual specificity protein phosphatase 6 (Homo sapiens), sequence (Q16828 whole entry, looked up): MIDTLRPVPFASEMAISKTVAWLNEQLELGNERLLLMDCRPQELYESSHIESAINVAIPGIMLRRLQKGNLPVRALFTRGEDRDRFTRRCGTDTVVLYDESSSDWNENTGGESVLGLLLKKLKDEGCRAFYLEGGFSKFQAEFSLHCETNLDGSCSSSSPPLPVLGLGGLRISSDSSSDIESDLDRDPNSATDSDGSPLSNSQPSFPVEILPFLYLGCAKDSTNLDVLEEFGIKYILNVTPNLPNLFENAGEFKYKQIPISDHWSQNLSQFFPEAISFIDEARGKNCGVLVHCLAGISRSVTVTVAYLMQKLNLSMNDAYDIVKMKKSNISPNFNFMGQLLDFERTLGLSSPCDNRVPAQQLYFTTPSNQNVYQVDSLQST

Take `Cc1cc(C)nc(N(C#N)CN2C(=O)c3ccccc3C2=O)n1`: the cell count in assay [1] was 629. Besides, the inhibition (as a rule, the change of the read-out against control, counted positive when it falls) in assay [1] was 6.2% (inactive); in [2] it was 26.6% (inactive); in [4], -9.53% (inactive); in [9], 30.7% (inactive). Moreover, in [2], the nuclei count is 107%. Besides, the z-score was -0.879 in assay [3] (setting [10]), 0.404 in [3] (setting [11]) and -0.916 in [3] (setting [12]). For the same compound, the values for the fluorescence slope in [5] and in assay [7] were -0.523 (inactive) and 0.00446 (inactive), respectively. The NADPH fluorescence slope in assay [6] was -3.9e-05 (inactive). For the same compound, the result in assay [8] was inactive.
Consider `Cc1ccc(OCC(O)CNS(=O)(=O)c2ccccc2C(=O)O)cc1` (centres undefined), for which, in assay [1], the cell count was determined as 625. Besides, the inhibition in assay [1] was -11.3% (inactive); in [2], -18.3% (inactive); in [4] it was 21.4% (inactive); in [9], -7.23% (inactive). The nuclei count in assay [2] was found to be 152%. In addition, the z-score in assay [3] (setting [10]) is 0.248; in [3] (setting [11]) it was 0.991; in assay [3] (setting [12]), -0.853. Further, the fluorescence slope was -0.412 (inactive) in assay [5] and 0.00639 (inactive) in [7]. Further, the NADPH fluorescence slope in assay [6] was -2.6e-05 (inactive). Also, the compound was classed as inactive in [8].
Turning to `COc1cccc(C(=O)OC2CCCN(C)C2)c1` (centres undefined), in assay [1], the cell count amounted to 524. For the same compound, the inhibition in assay [1] was 1.2% (inactive); in [2], -39.2% (inactive); in assay [4], 9.42% (inactive); in assay [9] it was 0.435% (inactive). The compound further displayed a nuclei count in [2] of 141%. Further, the z-score in [3] (setting [10]) was found to be 0.452; in assay [3] (setting [11]) it was 1.21; in assay [3] (setting [12]), 0.0712. In addition, the figures for the fluorescence slope in [5] and in assay [7] were -0.457 (inactive) and 0.00427 (inactive), respectively. In addition, the NADPH fluorescence slope in [6] was -8.4e-05 (inactive). In [8], the result was inactive.
As for `c1ccc2c(c1)CCOC2CNCCCN1CCCCC1` (centres undefined), the cell count in assay [1] stood at 701. For the same compound, the inhibition was -5.5% (inactive) in assay [1], -141% (inactive) in assay [2], 1.98% (inactive) in assay [4] and -4.57% (inactive) in [9]. For the same compound, the nuclei count in assay [2] is 172%. For the same compound, the z-score in [3] (setting [10]) was -0.992; in [3] (setting [11]), 1.14; in assay [3] (setting [12]), -0.201. For the same compound, the fluorescence slope is -0.473 (inactive) in [5] and 0.00496 (inactive) in assay [7]. The NADPH fluorescence slope in assay [6] was -6.5e-05 (inactive). The outcome in assay [8] was inactive.
On to `COc1ccc(CC(=O)OCN2C(=O)c3ccccc3C2=O)cc1`, for which the cell count in assay [1] is 518. In addition, the inhibition in [1] is -10.2% (inactive); in assay [2], -70.2% (inactive); in assay [4], 11.9% (inactive); in assay [9], 20.5% (inactive). The same compound gave a nuclei count in assay [2] of 138%. Moreover, the z-score in assay [3] (setting [10]) was 0.489; in assay [3] (setting [11]), -1.2; in [3] (setting [12]), -0.603. The fluorescence slope in [5] is -0.359 (inactive); in assay [7], 0.00563 (inactive). Further, the NADPH fluorescence slope in [6] is -1.7e-05 (inactive). Also, the call in assay [8] was inactive.
Turning to `O=C1C(=O)N(Cc2cccnc2)C(c2ccccn2)/C1=C(/O)c1ccc(F)cc1` (centres undefined), in assay [1], the cell count came out at 327. Moreover, the inhibition is -1.1% (inactive) in assay [1], -58.9% (inactive) in assay [2], -0.624% (inactive) in [4] and -9.85% (inactive) in [9]. In [2], this compound came in with a nuclei count of 98%. The results for the z-score in [3] (setting [10]), in assay [3] (setting [11]) and in assay [3] (setting [12]) were 1.24, 1.4 and -0.331, respectively. The fluorescence slope in assay [5] is -0.462 (inactive); in assay [7], 0.00549 (inactive). For the same compound, in assay [6], the NADPH fluorescence slope is -3.7e-05 (inactive). In assay [8], the outcome was inactive.
Take `CC(=O)C1=C(O)C(=O)N(c2ccc(S(N)(=O)=O)cc2)C1c1ccccc1F` (centres undefined): the cell count in assay [1] was determined as 382. The inhibition in assay [1] is -5.4% (inactive); in assay [2] it was 14.5% (inactive); in [4], 11.9% (inactive); in [9], -4.73% (inactive). The nuclei count in [2] worked out at 138%. Further, the z-score was -0.839 in [3] (setting [10]), -1.6 in assay [3] (setting [11]) and 0.715 in assay [3] (setting [12]). Besides, the results for the fluorescence slope in [5] and in assay [7] were -0.476 (inactive) and 0.00408 (inactive), respectively. In addition, the NADPH fluorescence slope in assay [6] is -0.000111 (inactive). In addition, in assay [8], the result was inactive.
Turning to `CCCCc1nc2sc3c(c2c(=O)[nH]1)CCC3`, in [1], the cell count was determined as 691. Besides, the inhibition in assay [1] was 3.3% (inactive); in assay [2], 8% (inactive); in assay [4] it was -9.53% (inactive); in assay [9], 34.8% (inactive). Further, in assay [2], the nuclei count worked out at 129%. The z-score in [3] (setting [10]) was -0.915; in assay [3] (setting [11]), 0.812; in assay [3] (setting [12]), -0.126. The fluorescence slope in assay [5] is -0.421 (inactive); in assay [7] it was 0.00621 (inactive). Also, the NADPH fluorescence slope in assay [6] was -4e-05 (inactive). Further, in assay [8], the call was inactive.
`C=CCn1c(C2CC(=O)N(c3ccc(C)cc3)C2)nc2ccccc21` (centres undefined): in assay [1], the cell count came to 591. For the same compound, the inhibition in [1] is -13.7% (inactive); in assay [2] it was 47.4% (inactive); in assay [4] it was -2.29% (inactive); in assay [9], 2% (inactive). For the same compound, the nuclei count in assay [2] worked out at 177%. Also, the z-score in assay [3] (setting [10]) is -1.26; in assay [3] (setting [11]), -0.0771; in assay [3] (setting [12]), 0.981. The values for the fluorescence slope in [5] and in [7] were -0.467 (inactive) and 0.00532 (inactive), respectively. Further, in assay [6], the NADPH fluorescence slope was -0.00019 (inactive). In addition, the call in assay [8] was inactive.
Take `Cc1cc(=O)oc(C)c1C(=O)NCC1CCCO1` (centres undefined): the cell count in assay [1] stood at 606. The inhibition in [1] is 9.1% (inactive); in assay [2], -24.6% (inactive); in assay [4], 5.35% (inactive); in [9], 5.07% (inactive). This compound also came in with a nuclei count in assay [2] of 123%. Also, the z-score worked out at 0.0605 in assay [3] (setting [10]), 0.0774 in assay [3] (setting [11]) and 0.0396 in [3] (setting [12]). The fluorescence slope in [5] was -0.441 (inactive); in assay [7], 0.00527 (inactive). The NADPH fluorescence slope in assay [6] is -4.3e-05 (inactive). In assay [8], the outcome was inactive.
Consider `CCOC(=O)NC(Nc1cc(C)on1)(C(F)(F)F)C(F)(F)F`, for which, in [1], the cell count came to 705. In addition, the inhibition in [1] is -7.9% (inactive); in assay [2], -70% (inactive); in assay [4], -11.4% (inactive); in assay [9], -3.89% (inactive). The nuclei count in assay [2] was 169%. The results for the z-score in assay [3] (setting [10]), in [3] (setting [11]) and in assay [3] (setting [12]) were -0.319, 1.98 and 0.812, respectively. Further, the values for the fluorescence slope in [5] and in assay [7] were -0.465 (inactive) and 0.00511 (inactive), respectively. Besides, the NADPH fluorescence slope in [6] was -3.9e-05 (inactive). Further, in assay [8], the compound was classed as inactive.
In the case of `O=C(NCCCn1ccnc1)c1cccnc1`, the cell count in assay [1] was 412. The inhibition in [1] is -1% (inactive); in [2], -143% (inactive); in assay [4] it was 5.65% (inactive); in assay [9] it was 0.663% (inactive). The same compound gave a nuclei count in assay [2] of 187%. Also, the z-score in assay [3] (setting [10]) was -0.692; in assay [3] (setting [11]), 0.968; in [3] (setting [12]), -0.483. Moreover, the fluorescence slope in assay [5] was -0.459 (inactive); in assay [7] it was 0.00592 (inactive). Besides, the NADPH fluorescence slope in [6] was -0.000144 (inactive). Also, the result in assay [8] was inactive.
Turning to `c1ccc2c(c1)[nH]c1c(N3CCN(C4CCCCC4)CC3)ncnc12`, the cell count in assay [1] came to 601. Moreover, the inhibition in assay [1] was -21% (inactive); in assay [2], -59.2% (inactive); in assay [4], 27.4% (inactive); in assay [9] it was 18.4% (inactive). Further, in assay [2], the nuclei count stood at 172%. The results for the z-score in [3] (setting [10]), in [3] (setting [11]) and in [3] (setting [12]) were 0.663, -1.44 and -1.01, respectively. Also, the values for the fluorescence slope in assay [5] and in assay [7] were -0.169 (inactive) and 0.00557 (inactive), respectively. In [6], the NADPH fluorescence slope was -1.6e-05 (inactive). Besides, the call in assay [8] was inactive.
